Data published in ChEMBL document CHEMBL1255281, “Effects on gram-negative and gram-positive bacteria mediated by 5-aminolevulinic Acid and 5-aminolevulinic acid derivatives” (2008).
The source made the active and inactive calls. The rule behind the calls is not given here.

Legend:
Escherichia coli [1] = experiment: Induction of photoactive porphyrins in Escherichia coli K-12 at 10 mM exposed to irradiation at 120 J.cm2 light by HPLC; assay type: functional, organism-based
How it was run: (§1)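 Cells were loaded 4 h at 37°C in the dark with substrate in PBS (pH 6.5), in parallel with the PDI samples. 10 ml of suspension was pelleted and taken up in ethanol/DMSO/acetic acid (80:20:1). Cells were broken by five 5-s sonication pulses at 0°C and centrifuged. The supernatant was run on HPLC with a gradient (acetate buffer/acetonitrile to methanol/acetonitrile) and fluorescence detection (ex 407, em 620 nm). Total porphyrins are given as pmol·10⁻⁶ CFU.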

Escherichia coli [2] = experiment: Antibacterial activity against Escherichia coli K-12 assessed as reduction in microbial viability incubated at 10 mM followed by irradiation at 120 J.cm2 light; assay type: functional, organism-based
How it was run: (§2)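 Log-phase cells (OD600 ~0.30) washed twice in PBS (0.1 N, pH 6.5), pelleted, resuspended in freshly made substrate in the same PBS and kept 4 h at 37°C in the dark with shaking. About 5 × 10⁷ bacteria in 2.5 ml were then exposed to white halogen light for 40 min (120 J·cm⁻²). CFU were counted by plating dilutions on Columbia agar. Survival = CFU/ml after PDI ÷ CFU/ml of initial sample; mean of n = 4 ± SD.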

Escherichia coli [3] = experiment: Antibacterial activity against Escherichia coli K-12 assessed as reduction in microbial viability incubated at <40 mM for 4 hrs under dark condition; assay type: functional, organism-based
How it was run: (§3)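 Dark toxicity. Washed log-phase cells (OD600 ~0.30, PBS 0.1 N pH 6.5) were held 4 h at 37°C in the dark with shaking in substrate dissolved in the same PBS and were not illuminated. CFU were counted on Columbia agar. Survival = CFU/ml of nonilluminated sample ÷ CFU/ml of initial sample; mean of n = 4 ± SD.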

Escherichia coli [4] = experiment: Antibacterial activity against Escherichia coli K-12 assessed as reduction in microbial viability incubated at 0.1 mM followed by irradiation at 120 J.cm2 light; assay type: functional, organism-based; how it was run: as §2
Escherichia coli [5] = experiment: Antibacterial activity against Escherichia coli K-12 assessed as reduction in microbial viability incubated at 40 mM followed by irradiation at 120 J.cm2 light; assay type: functional, organism-based; how it was run: as §2
Escherichia coli [6] = experiment: Induction of photoactive porphyrins in Escherichia coli K-12 exposed to irradiation at 120 J.cm2 light by HPLC; assay type: functional, organism-based; how it was run: as §1
Escherichia coli [7] = experiment: Induction of photoactive porphyrins in Escherichia coli K-12 assessed as uroporphyrin level exposed to irradiation at 120 J.cm2 light by HPLC; assay type: functional, organism-based; how it was run: as §1
Escherichia coli [8] = experiment: Induction of photoactive porphyrins in Escherichia coli K-12 assessed as protoporphyrin level exposed to irradiation at 120 J.cm2 light by HPLC; assay type: functional, organism-based; how it was run: as §1
Escherichia coli [9] = experiment: Antibacterial activity against Escherichia coli K-12 assessed as reduction in microbial viability incubated at 40 mM for 4 hrs under dark condition; assay type: functional, organism-based; how it was run: as §3
Escherichia coli [10] = experiment: Antibacterial activity against Escherichia coli K-12 assessed as microbial survival fraction incubated at 0.1 mM followed by irradiation at 120 J.cm2 light relative to untreated control; assay type: functional; how it was run: as §2
Escherichia coli [11] = experiment: Antibacterial activity against Escherichia coli Ti05 assessed as microbial survival fraction incubated at 1 mM followed by irradiation at 120 J.cm2 light relative to untreated control; assay type: functional; how it was run: as §2
Pseudomonas aeruginosa [12] = experiment: Antibacterial activity against Pseudomonas aeruginosa assessed as microbial survival fraction incubated at 1 mM followed by irradiation at 120 J.cm2 light relative to untreated control; assay type: functional; how it was run: as §2
Staphylococcus aureus [13] = experiment: Antibacterial activity against methicillin resistant Staphylococcus aureus assessed as microbial survival fraction incubated at 10 mM followed by irradiation at 120 J.cm2 light relative to untreated control; assay type: functional
How it was run: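 MRSA grown 48 h on Columbia sheep-blood agar, then overnight in tryptone soy broth at 37°C, brought to OD600 ~0.30 and washed twice in PBS pH 6.5. Cells were held with substrate in PBS for 4 h in the dark at 37°C with shaking. About 5 × 10⁷ bacteria were exposed to halogen white light for 40 min (120 J·cm⁻²). CFU were counted on Columbia agar; survival = N_PDI/N₀; mean of n = 4 ± SD.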

Escherichia coli [14] = experiment: Induction of photoactive porphyrins in Escherichia coli K-12 assessed as porphyrin level per 10^-6 CFU microbial load incubated at 0.1 mM followed by irradiation at 120 J.cm2 light relative to untreated control; assay type: functional; how it was run: as §1
Escherichia coli [15] = experiment: Induction of photoactive porphyrins in Escherichia coli Ti05 assessed as porphyrin level per 10^-6 CFU microbial load incubated at 1 mM followed by irradiation at 120 J.cm2 light relative to untreated control; assay type: functional; how it was run: as §1
Pseudomonas aeruginosa [16] = experiment: Induction of photoactive porphyrins in Pseudomonas aeruginosa assessed as porphyrin level per 10^-6 CFU microbial load incubated at 1 mM followed by irradiation at 120 J.cm2 light relative to untreated control; assay type: functional; how it was run: as §1
Staphylococcus aureus [17] = experiment: Induction of photoactive porphyrins in methicillin resistant Staphylococcus aureus assessed as porphyrin level per 10^-6 CFU microbial load incubated at 10 mM followed by irradiation at 120 J.cm2 light relative to untreated control; assay type: functional
How it was run: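 MRSA was washed in PBS pH 6.5 and held with substrate in PBS for 4 h in the dark at 37°C with shaking; a separate fraction was taken for porphyrin analysis. Pellets were extracted in ethanol/DMSO/acetic acid (80:20:1), sonicated 5 × 5 s at 0°C and centrifuged. Supernatant went to gradient HPLC with fluorescence detection (excitation 407, emission 620 nm). Total porphyrins are expressed as pmol·10⁻⁶ CFU.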

Escherichia coli [18] = experiment: Induction of photoactive porphyrins in Escherichia coli K-12 assessed as porphyrin 7-CP level exposed to irradiation at 120 J.cm2 light by HPLC; assay type: functional, organism-based; how it was run: as §1
Escherichia coli [19] = experiment: Induction of photoactive porphyrins in Escherichia coli K-12 assessed as porphyrin 6-CP level exposed to irradiation at 120 J.cm2 light by HPLC; assay type: functional, organism-based; how it was run: as §1
Escherichia coli [20] = experiment: Antibacterial activity against Escherichia coli K-12 assessed as reduction in microbial viability incubated at 30 mM for 4 hrs under dark condition; assay type: functional, organism-based; how it was run: as §3
Escherichia coli [21] = experiment: Antibacterial activity against Escherichia coli K-12 assessed as microbial survival fraction incubated at 10 mM followed by irradiation at 120 J.cm2 light relative to untreated control; assay type: functional; how it was run: as §2
Escherichia coli [22] = experiment: Antibacterial activity against Escherichia coli Ti05 assessed as microbial survival fraction incubated at 10 mM followed by irradiation at 120 J.cm2 light relative to untreated control; assay type: functional; how it was run: as §2
Pseudomonas aeruginosa [23] = experiment: Antibacterial activity against Pseudomonas aeruginosa assessed as microbial survival fraction incubated at 10 mM followed by irradiation at 120 J.cm2 light relative to untreated control; assay type: functional; how it was run: as §2
Escherichia coli [24] = experiment: Induction of photoactive porphyrins in Escherichia coli K-12 assessed as porphyrin level per 10^-6 CFU microbial load incubated at 10 mM followed by irradiation at 120 J.cm2 light relative to untreated control; assay type: functional; how it was run: as §1
Escherichia coli [25] = experiment: Induction of photoactive porphyrins in Escherichia coli Ti05 assessed as porphyrin level per 10^-6 CFU microbial load incubated at 10 mM followed by irradiation at 120 J.cm2 light relative to untreated control; assay type: functional; how it was run: as §1
Escherichia coli [26] = experiment: Induction of photoactive porphyrins in Escherichia coli K-12 assessed as porphyrin 5-CP level exposed to irradiation at 120 J.cm2 light by HPLC; assay type: functional, organism-based; how it was run: as §1
Pseudomonas aeruginosa [27] = experiment: Induction of photoactive porphyrins in Pseudomonas aeruginosa assessed as porphyrin level per 10^-6 CFU microbial load incubated at 10 mM followed by irradiation at 120 J.cm2 light relative to untreated control

**Q.** With `CCCCCCCCOC(=O)CCC(=O)CN` as the molecule, how does the Activity (Escherichia coli [1]) read?
**A.** The Activity was “inactive”.

**Q.** What about the “growth inhibition (GI)” value (Escherichia coli [2]) of the same molecule?
**A.** Its value is “inactive”.

**Q.** Which Activity (Escherichia coli [1]) does the source give for `CCCCCCOC(=O)CCC(=O)CN` here?
**A.** The Activity was “inactive”.

**Q.** What about the “growth inhibition (GI)” value (Escherichia coli [2]) of the same molecule?
**A.** Its value is “inactive”.

**Q.** What does the source list for `CCCCCOC(=O)CCC(=O)CN`?
**A.** Activity (Escherichia coli [1]): inactive; growth inhibition (GI) (Escherichia coli [2]): inactive

**Q.** How did the Activity (Escherichia coli [1]) turn out when `CCCCOC(=O)CCC(=O)CN` was run?
**A.** The Activity was “Active”.

**Q.** And the “growth inhibition (GI)” value (Escherichia coli [2])?
**A.** The value was “Active”.

**Q.** With `NCC(=O)CCC(=O)O` [AMINOLEVULINIC ACID] as the molecule, how does the “growth inhibition (GI)” value (Escherichia coli [3]) read?
**A.** Its value is “inactive”.

**Q.** And the “growth inhibition (GI)” value (Escherichia coli [4])?
**A.** The value was “Active”.

**Q.** And the “growth inhibition (GI)” value (Escherichia coli [5])?
**A.** Its value is “Active”.

**Q.** And the Activity (Escherichia coli [6])?
**A.** Its Activity is “Active”.

**Q.** What about the Activity (Escherichia coli [7]) of the same molecule?
**A.** The Activity was “Active”.

**Q.** What about the Activity (Escherichia coli [8]) of the same molecule?
**A.** The Activity was “Active”.

**Q.** And the “growth inhibition (GI)” value (Escherichia coli [9])?
**A.** The value was “Active”.

**Q.** What about the Ratio (Escherichia coli [10]) of the same molecule?
**A.** The Ratio was 0.00048.

**Q.** And the Ratio (Escherichia coli [11])?
**A.** The Ratio was 5e-05.

**Q.** And the Ratio (Pseudomonas aeruginosa [12])?
**A.** Its Ratio is 0.0019.

**Q.** And the Ratio (Staphylococcus aureus [13])?
**A.** The Ratio was 5e-06.

**Q.** What about the Activity (Escherichia coli [14]) of the same molecule?
**A.** Its Activity is 7.5 pmol.

**Q.** And the Activity (Escherichia coli [15])?
**A.** The Activity was 5.4 pmol.

**Q.** And the Activity (Pseudomonas aeruginosa [16])?
**A.** The Activity was 34.5 pmol.

**Q.** What about the Activity (Staphylococcus aureus [17]) of the same molecule?
**A.** Its Activity is 6.6 pmol.

**Q.** How did the Activity (Escherichia coli [7]) turn out when `COC(=O)CCC(=O)CN` [METHYL AMINOLEVULINATE] was run?
**A.** The Activity was “Active”.

**Q.** And the Activity (Escherichia coli [18])?
**A.** Its Activity is “Active”.

**Q.** What about the Activity (Escherichia coli [19]) of the same molecule?
**A.** Its Activity is “Active”.

**Q.** And the “growth inhibition (GI)” value (Escherichia coli [2])?
**A.** Its value is “Active”.

**Q.** And the “growth inhibition (GI)” value (Escherichia coli [20])?
**A.** The value was “Active”.

**Q.** What about the Ratio (Staphylococcus aureus [13]) of the same molecule?
**A.** The Ratio was 0.00078.

**Q.** And the Activity (Staphylococcus aureus [17])?
**A.** Its Activity is 2.5 pmol.

**Q.** And the Ratio (Escherichia coli [21])?
**A.** Its Ratio is 8.1e-06.

**Q.** What about the Ratio (Escherichia coli [22]) of the same molecule?
**A.** The Ratio was 2e-05.

**Q.** And the Ratio (Pseudomonas aeruginosa [23])?
**A.** The Ratio was 0.012.

**Q.** What about the Activity (Escherichia coli [24]) of the same molecule?
**A.** The Activity was 12.5 pmol.

**Q.** What about the Activity (Escherichia coli [25]) of the same molecule?
**A.** The Activity was 10.2 pmol.

**Q.** And the Activity (Escherichia coli [26])?
**A.** The Activity was “Active”.

**Q.** What about the Activity (Pseudomonas aeruginosa [27]) of the same molecule?
**A.** The Activity was 6 pmol.
